A1 inh: inhibitors of the anti-apoptotic protein A1, read as caspase activation; 330,000 tested, 0.066% active; caspase activation, % (concentration not given with the values); MEF A1-2A-BIM cells, Caspase-Glo 3/7 luminescence, 3 h; percent of clofoctol response, vehicle zero;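 active = over half of replicate activation scores above 10%, or exactly half above 10 with the replicate mean above 10; inconclusive = replicate mean below 10 yet half the replicates above 10; inactive = over half of replicates below 10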
NLRP3 yeast inh: inhibitors of NALP3 inflammasome in yeast | Yeast reconstituted NLRP3/ASC/caspase-1, beta-gal luminescence, 24 h | AID 2825 | inhibition, % at 10 µM | 330,000 tested, 0.39% active;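 active = inhibition of 50% or more; inactive = inhibition below 50%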
NALP1 inh: NALP1 inhibition. inhibition, % at 10 µM. S. cerevisiae NALP1/ASC/caspase-1 growth, X-gal OD620, 72 h. 280,000 tested, 0.61% active; in the data active = inhibition mostly above about 24%, no sharp cut-off; inactive = mostly below about 32%
MC4R antagonist: blocks human MC4R cAMP signaling; 360,000 tested, 0.48% active; AID 540295; inhibition, % at 6.5 µM; MC4R-expressing cells, MTII-stimulated cAMP, LANCE TR-FRET;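 active = inhibition above its plate's cutoff, the mean of tested wells on that plate plus 3 SD, cut at about 29% in these data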
Target sequence (P32245 whole entry, looked up): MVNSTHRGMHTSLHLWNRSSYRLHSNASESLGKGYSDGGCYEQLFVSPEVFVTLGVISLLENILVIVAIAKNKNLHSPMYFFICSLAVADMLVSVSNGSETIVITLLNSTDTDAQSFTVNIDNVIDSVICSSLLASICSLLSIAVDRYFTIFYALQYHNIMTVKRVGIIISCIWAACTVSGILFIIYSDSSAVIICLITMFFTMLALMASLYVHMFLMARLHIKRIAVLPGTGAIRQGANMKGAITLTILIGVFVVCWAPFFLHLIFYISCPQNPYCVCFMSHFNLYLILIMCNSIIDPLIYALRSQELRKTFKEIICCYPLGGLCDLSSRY
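Test system: U2OS cells stably expressing human melanocortin 4 receptor (MC4R); also added: Melanotan II challenge; compound: 6.5 µM single dose; timing: 30-min compound preincubation, 1-h Melanotan II challenge, 1-h detection, room temperature; signal: Eu-cAMP/anti-cAMP TR-FRET, emission 671 nm; repeats: one well per compound, no replicates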
MC4R barr agon: human MC4R agonism via beta-arrestin; activation, % at 8.9 µM; U2OS MC4R beta-arrestin complementation, luminescence; percent of melanotan II response, DMSO zero; 360,000 tested, 0.98% active;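 active = activation above a per-plate cutoff, the mean activation of sample wells on that plate plus 3 SD, cut at about 8% in these data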
TbMetRS inhib: blocks T. brucei methionyl-tRNA synthetase activity | purified T. brucei MetRS, ATP depletion, Kinase-Glo luminescence | inhibition, % at 11.9 µM | 360,000 tested, 0.4% active;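 active = inhibition above a per-plate cutoff of the control wells' mean inhibition plus 3 SD, cut at about 5.5% in these data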
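Test system – parasite MetRS enzyme · Reagent – substrates ATP, L-methionine and bulk Escherichia coli tRNA · Doses – 11.9 µM compound single dose, 0.9% DMSO · Times – 15 min enzyme-compound preincubation, 2 h reaction, 10 min detection, 25 °C · Signal – Kinase-Glo luminescence, ATP depletion format · Controls – DMSO-only wells as low control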
NALP3 confirm: confirmation of NALP3 inhibitors in yeast; inhibition, % at 10 µM; 1,300 tested, 81% active; yeast expressing human NALP3, luminescence; AID 435006; shares compounds with NLRP3 yeast inh; in the data active = inhibition above about 48%
Casp1-ASC yeast: caspase-1-ASC yeast counter-screen hit | yeast expressing Caspase-1-ASC, luminescence counter screen | 1,000 tested, 66% active | inhibition, % at 10 µM | shares compounds with NLRP3 yeast inh | AID 488784
NALP3 yeast rt: retest-confirmed inhibitor of NALP3 in yeast. shares compounds with NLRP3 yeast inh. yeast expressing human NALP3, luminescence read-out. inhibition, % at 10 µM. 1,000 tested, 53% active. AID 488794
Each line names hits and unclear results; the compound was inactive in the other large screens (follow-up assays come after a bar, where shown); ! = not active in a repeat. Most compounds without a hit are left out; they make up all but 2.5% or so of the library. Rule as the data show it, unless noted: active = inhibition above about 50%; inactive = the rest.

O=C(Cc1ccc(Cl)cc1)N1CCc2ccccc2C1	NLRP3 yeast inh 52.7 (no result: NALP1 inh) | NALP3 confirm inactive
COc1ccc(C(=O)NCCC(=O)N2CCC3(CC2)NCCc2[nH]cnc23)cc1	none
C#CCOc1ccc2c3c(c(=O)oc2c1)CCCC3	NLRP3 yeast inh 59.0 | NALP3 confirm 61.8 | Casp1-ASC yeast 60.0 | NALP3 yeast rt inactive
CCCCCC(=O)N1CCN(CCN=CC2=C(O)CC(c3cccs3)CC2=O)CC1 (centres undefined)	NLRP3 yeast inh 51 | NALP3 confirm 65 | Casp1-ASC yeast 55 | NALP3 yeast rt inactive
O=C(CCc1nc(-c2ccccc2)c(-c2ccccc2)o1)OCc1ccc(Br)cc1	none
O=C(Nc1ncc2c(n1)CC(c1ccccc1)CC2=O)c1ccco1 (centres undefined)	none
O=c1c2sc(-c3ccccc3)cc2nc2n1CCC2	NLRP3 yeast inh 55.3 | NALP3 confirm inactive | Casp1-ASC yeast inactive | NALP3 yeast rt inactive
CCOc1ccc(NS(=O)(=O)c2ccc(C(=O)N3CC(C)OC(C)C3)cc2)cc1 (centres undefined)	none (no result: NALP1 inh)
C[C@@H](N)C(=O)NC[C@H]1CC[C@H](C(=O)N[C@@H](Cc2ccccc2)C(=O)O)CC1	NLRP3 yeast inh 61.9 | NALP3 confirm 75.8 | Casp1-ASC yeast 58.3 | NALP3 yeast rt 63.3
O=C(Nc1cccc2nsnc12)c1cccs1	NLRP3 yeast inh 70! | NALP3 confirm 89 | Casp1-ASC yeast 78 | NALP3 yeast rt 61
CN(C)/N=C/c1ccc(Sc2ccc([N+](=O)[O-])cc2[N+](=O)[O-])o1	NLRP3 yeast inh 53.9 | NALP3 confirm inactive
Cc1ccc(NC(=O)CCSCCC(=O)Nc2ccc(C)c(C)c2)cc1C	none
O=C1Nc2ccccc2/C1=C/c1ccccc1Cl	NLRP3 yeast inh 54.6 | NALP3 confirm 68.6 | Casp1-ASC yeast inactive | NALP3 yeast rt inactive
Cn1nc(-c2ccc(Cl)cc2)nc2c(=O)n(C)c(=O)nc1-2	NLRP3 yeast inh 96.2, NALP1 inh 48.1 (no result: MC4R antagonist, MC4R barr agon, TbMetRS inhib) | NALP3 confirm 99.0 | Casp1-ASC yeast 99.0 | NALP3 yeast rt 99.0
Cc1cc(NC(=O)/C=C/c2ccccc2)no1	NLRP3 yeast inh 50.2 | NALP3 confirm 67.8 | Casp1-ASC yeast inactive | NALP3 yeast rt inactive
NCCc1nnc(SCc2ccccc2F)o1	NLRP3 yeast inh 63 | NALP3 confirm 74 | Casp1-ASC yeast 68 | NALP3 yeast rt 70
O=C(NC1CC1)c1ccc(-c2nc3ccccc3s2)s1	NLRP3 yeast inh 60.0 | NALP3 confirm 55.0 | Casp1-ASC yeast 51.5 | NALP3 yeast rt inactive
CCCc1cc(C(=O)OCC(=O)N(CCC)c2c(N)n(Cc3ccccc3)c(=O)[nH]c2=O)sc1C	none (no result: NALP1 inh)
O=S(=O)(c1ccc(-c2n[nH]c(=S)o2)cc1)N1CCCC1	none
O=C(Cc1c[nH]c2ccccc12)N1CCc2ccccc21	NLRP3 yeast inh 62.0 | NALP3 confirm inactive | Casp1-ASC yeast 60.0 | NALP3 yeast rt 59.8
COc1ccccc1N1CCN(C(=O)c2cc(=O)c3c(C)cc(C)cc3o2)CC1	none
Cc1cccc(OCc2nc(C#N)c(N3CCCC3)o2)c1	NLRP3 yeast inh 57 | NALP3 confirm inactive | Casp1-ASC yeast 65 | NALP3 yeast rt 51
Cc1nc(C(=O)N2CCc3c([nH]c4ccccc34)C2c2ccccn2)cs1 (centres undefined)	none
O=C(c1cccnc1)N1CCC2CC1c1c(Cl)cccc12 (centres undefined)	none (no result: A1 inh, NLRP3 yeast inh, NALP1 inh)
O=C(O)c1cccc(Nc2ncnc3c2cnn3-c2ccccc2)c1	none
COc1ccccc1-c1noc2ncnc(Nc3cccc(C)c3)c12	NLRP3 yeast inh 64 | NALP3 confirm 71 | Casp1-ASC yeast 60 | NALP3 yeast rt inactive
FC(F)(F)c1cccc(-c2nc3nc(Cl)c(Cl)nc3[nH]2)c1	NLRP3 yeast inh 60.6 | NALP3 confirm 97.4 | Casp1-ASC yeast inactive | NALP3 yeast rt inactive
Cn1ncc2c(=S)nc(Cl)[nH]c21	none (no result: A1 inh, NLRP3 yeast inh, NALP1 inh)
O=C(Nc1ccc2c(c1)OCCO2)c1cccc(Br)c1	NLRP3 yeast inh 52.3 | NALP3 confirm 73.5 | Casp1-ASC yeast 50.5 | NALP3 yeast rt 50.5
CCCCOc1ccc(C(=O)N/C(=C\c2cccc([N+](=O)[O-])c2)C(=O)OC(C)C)cc1	none
Cc1ccc(S(=O)(=O)Nc2cccnc2)cc1	none
COc1ccc(S(=O)(=O)N2CCOCC2)cc1C(=O)Nc1ccc(N2CCCCCC2)cc1	none (no result: A1 inh, NLRP3 yeast inh, NALP1 inh)
Cn1c(=O)[nH]c(N)c(Br)c1=O	none (no result: A1 inh, NLRP3 yeast inh, NALP1 inh)
COc1ccc(NC(=O)CSc2ccc(-c3cccnc3)nn2)c(OC)c1	none
CCCC(=O)c1ccc(N2CCCC2)c(F)c1	NLRP3 yeast inh 55.5 | NALP3 confirm inactive
Cc1ccc(C)c(CSc2nnc(CCN)o2)c1	NLRP3 yeast inh 72 | NALP3 confirm 80 | Casp1-ASC yeast 65 | NALP3 yeast rt 72
CC(C)N(Cc1ccccc1)S(=O)(=O)c1ccc(F)cc1	NLRP3 yeast inh 51 | NALP3 confirm 56 | Casp1-ASC yeast inactive | NALP3 yeast rt inactive
O=c1cc(-c2ccccc2Cl)oc2ccc([N+](=O)[O-])c(O)c12	NLRP3 yeast inh 57.1 | NALP3 confirm 72.2 | Casp1-ASC yeast inactive | NALP3 yeast rt 56.6
C=C1/C(=C\C=C2/CCC[C@]3(C)[C@@H]([C@H](C)CCCC(C)(C)O)CC[C@@H]23)C[C@@H](O)C[C@@H]1O	NLRP3 yeast inh 56.8 (no result: MC4R antagonist, MC4R barr agon, TbMetRS inhib) | NALP3 confirm 57.8 | Casp1-ASC yeast 54.9 | NALP3 yeast rt inactive
O=C1CCCCC(=O)[C@H](O)C[C@H](c2ccccc2)O1	none (no result: A1 inh, NLRP3 yeast inh, NALP1 inh, MC4R antagonist, MC4R barr agon)
Oc1ccc(N=Nc2nc(-c3ccccc3)c(-c3ccccc3)[nH]2)cc1	NLRP3 yeast inh 51 | NALP3 confirm 62 | Casp1-ASC yeast 75 | NALP3 yeast rt inactive
O=C(C[n+]1cc(-c2ccccc2)n2c1CCCCC2)c1ccc(Cl)cc1	none (no result: NALP1 inh)
CCOc1cc(C)c(S(=O)(=O)N2CCCCC2)cc1C	NLRP3 yeast inh 74 | NALP3 confirm 76 | Casp1-ASC yeast 80 | NALP3 yeast rt 65
Cc1c([N+](=O)[O-])cc(N2C(=O)C=CC2=O)cc1[N+](=O)[O-]	none (no result: A1 inh, NLRP3 yeast inh, NALP1 inh)
CCCCCC(=O)N1CCN(CCN=CC2=C(O)CC(c3ccc(OC)cc3)CC2=O)CC1 (centres undefined)	NLRP3 yeast inh 55 | NALP3 confirm 72 | Casp1-ASC yeast inactive | NALP3 yeast rt inactive
COC(=O)c1cccc(NC(=O)CSc2nnc(COc3ccccc3)n2C)c1	none
O=C(Nc1ccc2c(c1)OCCO2)C(c1cc2ccccc2o1)N1CCC(Cc2ccccc2)CC1 (centres undefined)	none (no result: A1 inh, NLRP3 yeast inh, NALP1 inh, MC4R antagonist, MC4R barr agon)

Screens as filed in PubChem.
